GalR3 antag: blocks the human galanin receptor 3 | HEK293 GalR3-CNG cAMP membrane potential fluorescence; galR3 body fused to GalR1 C-terminus | inhibition, % at 3 µM | hit rate 0.44% among 360,000;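 active means inhibition above the screen-wide average plus 3 SD, cut at about 13% in these data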;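 further: forskolin and galanin both at EC90 stimulate the cells; cAMP rise reported by CNG channel membrane potential dye signal; 0% = forskolin plus galanin with DMSO and 100% = forskolin alone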
Target sequence (O60755 1-299 limits assumed): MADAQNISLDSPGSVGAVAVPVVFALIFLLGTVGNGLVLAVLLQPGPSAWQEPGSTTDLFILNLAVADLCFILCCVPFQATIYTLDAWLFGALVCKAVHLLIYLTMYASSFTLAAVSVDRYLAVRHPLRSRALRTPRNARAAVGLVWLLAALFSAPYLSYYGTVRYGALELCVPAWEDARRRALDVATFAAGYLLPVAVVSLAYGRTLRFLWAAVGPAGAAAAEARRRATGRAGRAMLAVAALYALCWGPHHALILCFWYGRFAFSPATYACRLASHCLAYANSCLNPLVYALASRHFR
NR2E3 ag-1: activates human photoreceptor nuclear receptor NR2E3. Q9Y5X4. GST-NR2E3/biotin-RetCOR TR-FRET, 1536-well. inhibition of corepressor binding, % at 4.78 µM. hit rate 0.12% among 320,000;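 active means percent inhibition above the cutoff of mean plus 3 SD of all tested compounds, set per screening campaign, cut at about 20% in these data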;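 further: 0% = DMSO wells and 100% = biotin wells as full block of FRET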
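Test system – NR2E3–RetCOR corepressor complex · Quantity – NR2E3 fusion 1.35 nM · Buffer or medium – Tris pH 7.5 · Incubation – Compound–protein incubation for 5 h at 4 °C · Technique – TR-FRET, Eu(K)-anti-GST donor, streptavidin-D2 acceptor, ex 340, em 617/671 nm · Evaluation – percent inhibition of 671/617 nm emission ratio versus biotin and DMSO controls · Plate – 1536-well format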
NR2E3 ag-2: agonists of human NR2E3 nuclear receptor; Q9Y5X4; CHO-S Gal4-NCOR/VP16-NR2E3 two-hybrid, luciferase; inhibition of corepressor binding, % at 3.98 µM; hit rate 0.35% among 360,000; AID 602229;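 active means inhibition above the mean of all tested compounds plus 3 SD, cut at about 70% in these data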;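 further: 0% = DMSO with NR2E3 transfected cells and 100% = cells lacking NR2E3 construct; higher means lower luciferase signal from less NR2E3 corepressor binding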
bovine MsrA act: bovine methionine sulfoxide reductase A activation; hit rate 0.3% among 360,000; purified bovine MsrA, absorbance read-out; AID 602163; activation, % at 10.6 µM; in the data active means activation above about 7.5%;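 further: 0% = vehicle and 100% = reference activator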
NadD block: inhibitors of Staphylococcus aureus NadD; purified NadD enzyme, colorimetric absorbance read-out; inhibition, % at 20 µM; hit rate 0.78% among 360,000; in the data active means inhibition above about 26%
MsrA inh: inhibits bovine methionine sulfoxide reductase A | AID 651718 | hit rate 0.75% among 360,000 | inhibition, % at 15.5 µM | purified bovine MsrA, absorbance read-out; in the data active means inhibition above about 4.5%;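 further: 0% = vehicle wells with enzyme and 100% = reference inhibitor wells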
NadD inh conf: NadD (S. aureus) inhibition, single concentration confirmation; shares compounds with NadD block; purified S. aureus NadD, colorimetric enzyme assay; AID 624309; hit rate 13% among 2,000; inhibition, % at 20 µM; in the data active means inhibition mostly above about 42%, no sharp cut-off; inactive means mostly below about 42%
Starred values were filed as active, the others as inactive; · = not tested or not shown. Only some compounds are listed: those with a hit (about 2.5% of all), similar ones and a draw of the others.

SMILES | GalR3 antag | NR2E3 ag-1 | NR2E3 ag-2 | bovine MsrA act | NadD block | MsrA inh | NadD inh conf
Oc1ccc(C[C@H]2CNC(=S)N2CC2CCCN2C[C@H](Cc2ccccc2)N2C[C@H](Cc3ccc(O)cc3)N(CC3CCCCCC3)C2=S)cc1 (stereo not given in full) | -2.3 | · | -4.9 | -12.9 | 48.0* | -0.6 | 20.6
Cc1cc(NC(=O)CSCC(=O)Nc2ccccc2Oc2ccccc2)no1 | -2.5 | -3.3 | 1.8 | -6.1 | -6.1 | -0.6 | ·
CN(C)S(=O)(=O)c1cccc(NC(=O)CSc2nncn2-c2ccccc2)c1 | -1.0 | 3.3 | -11.1 | 5.2 | -6.6 | 0.3 | ·
O=C(O)C(Cc1ccccc1)n1c(=S)[nH]c2ccccc2c1=O (stereo not given) | -9.3 | 3.3 | 10.7 | -1.7 | -1.7 | -0.6 | ·
CCOc1ccc(C(=O)Nc2cccc(-c3cc4ccccc4oc3=O)c2)cc1[N+](=O)[O-] | 3.0 | 2.1 | 20.2 | -10.1 | 36.5* | 1.9 | -3.7
CCCCCCC(=O)Nc1nc(C)c(-c2csc(Nc3ccccc3OC)n2)s1 | -4.9 | -0.2 | 25.3 | -2.4 | 19.2 | 2.1 | ·
COc1ccc(Br)cc1CNC(=O)CN1C(=O)C(c2ccccc2)Oc2cccnc21 (stereo not given) | -8.8 | -0.6 | -0.7 | -2.0 | 58.5* | 1.7 | 52.2*
CN1CCN(c2ccc(Cl)cc2NC(=O)c2ccc(S(=O)(=O)N3CCCCCC3)cc2)CC1 | -5.3 | 5.2 | -7.7 | 0.2 | -2.9 | 2.2 | ·
Cc1c(C(=O)Nc2ccncc2)sc2nc(-c3ccccc3)cn12 | · | -4.5 | 19.7 | 1.8 | -0.3 | 0.3 | ·
Cc1ccc(COc2ccsc2-c2n[nH]c(=S)n2C)cc1 | -1.4 | 1.9 | 2.3 | 0.1 | 4.9 | -0.7 | ·
Cc1cccc(NC(=O)NCc2cccnc2)c1C | -1.8 | -1.6 | 19.5 | -9.2 | -6.9 | -1.3 | ·
Cc1cc(C)cc(-n2c3nc4ccccc4nc3c3c(=O)n(Cc4ccco4)cnc32)c1 | -0.2 | 0.5 | -9.3 | -5.9 | 33.4* | 2.0 | 9.0
O=C1CCC(C(=O)N2CCc3c(Cl)cccc3C2)CN1CCCN1CCOCC1 (stereo not given) | -2.5 | · | -20.8 | -1.2 | 0.0 | -0.9 | ·
Cc1ccc(-c2nn(-c3ccccc3)cc2/C=C(\C#N)c2cccc(C#N)c2)o1 | · | 2.9 | -25.5 | -4.4 | 0.2 | · | ·
CCOC(=O)[C@H]1[C@H]2COc3ccc(OC)cc3[C@@H]2N2C(=O)CN(Cc3ccc(OC)cc3)C(=O)[C@@]12C | -6.7 | 4.2 | 9.1 | -2.5 | -5.4 | -0.3 | ·
Cc1sc2nc(SCc3nc4ccccc4[nH]3)n(Cc3ccco3)c(=O)c2c1C | 2.4 | -0.7 | -20.6 | -11.2 | 35.0* | 0.6 | 38.0
CC1(c2nnc(Cc3ccccc3)o2)CC(c2ccccc2)=NO1 (stereo not given) | 0.3 | 7.0 | -12.9 | -1.8 | -2.7 | -0.2 | ·
COc1ccc(/C=C(\C#N)C(=O)OCC(=O)Nc2ccc(-c3nc4ccc(C)cc4s3)cc2)cc1 | -3.3 | -0.2 | -159.8 | -3.1 | 29.2* | -0.5 | 5.7
Nc1ccc(Cc2ccc(N)c(O)c2)cc1O | -1.7 | · | -53.2 | -3.9 | 36.8* | -0.5 | 24.8
CCCCC(=O)Nc1nc(C)c(-c2csc(Nc3cc(Cl)ccc3OC)n2)s1 | -1.6 | -3.4 | 4.8 | -3.8 | 33.6* | 0.9 | 28.5
NC(CSC(c1ccccc1)(c1ccccc1)c1ccc2c(c1)OCO2)C(=O)O (stereo not given) | -5.0 | · | 1.9 | 0.3 | 31.2* | -0.2 | 32.9
O=C(NC(=S)Nc1nc(-c2ccccc2)cs1)c1cncc(Br)c1 | -5.6 | -4.0 | -29.3 | -2.9 | 32.7* | -1.2 | 11.3
Nc1cc(=O)[nH]c(SC/C=C/c2ccccc2)n1 | -0.4 | -3.1 | 12.2 | -1.1 | 1.5 | -0.6 | ·
